Measurements: paper PMC3792851 (Drug Design, Development and Therapy, 2013)

Tested on: ABCG2-transfected HEK293 cells
Test: Sensitization of ABCG2-transfected cells to mitoxantrone, MTT assay
Format: cell-based, human
Conditions: no chalcone
Summary of the method: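 ABCG2-transfected (resistant) and empty-vector (sensitive) HEK293 cells seeded at 1 × 10^4 cells/well and incubated overnight. Then grown 72 h at 37°C, 5% CO2 with increasing mitoxantrone; resistant cells ran with or without 1 μM test compound. Survival read by MTT against 0.1% DMSO medium controls. At least three replicates; mitoxantrone IG50 from fitted curves.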

SMILES: O=C1c2c(O)ccc(O)c2C(=O)c2c(NCCNCCO)ccc(NCCNCCO)c21 [mitoxantrone, Mitoxantrone]
- IG50 of mitoxantrone, resistant cells (ABCG2-transfected resistant cells): 82.8 ± 21.7 nM
- IG50 of mitoxantrone, sensitive control cells (sensitive control HEK293 cells (empty vector)): 14.5 ± 3.6 nM
